Test results reported in ChEMBL document CHEMBL4732262, “Identification of two novel thiophene analogues as inducers of autophagy mediated cell death in breast cancer cells” (Bioorg Med Chem, 2021).
Activity calls are given as the source filed them. The rule behind the calls is not given here.

What was measured:
MCF7 [1] = test: Induction of apoptosis in human MCF7cells assessed as reduction in size of cells at 2.5 uM by phase contrast microscopic method; format: functional, cell-based; settings: time 6-24 hrs, TDE = time-dependent effect
Outline: (§1)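 ~5 × 10^4 cells in 6-well plates, either DMSO control or 2.5 µM. Morphology imaged at 0, 6, 12 and 24 h.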

MCF7 [2] = test: Induction of apoptosis in human MCF7 cells assessed as increase in cleaved-PARP protein expression at 2.5 uM after 24 hrs in presence of chloroquine by Western blot analysis; format: functional, cell-based
Outline: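 MCF7 cells given 2.5 µM alone or combined with 50 µM chloroquine for 24 h. Western blot for cleaved PARP, p62 and LC3, with GAPDH as loading control. LC3-II/I ratio by densitometry. At least two independent experiments.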

MCF7 [3] = test: Induction of apoptosis in human MCF7 cells assessed as morphological changes at 2.5 uM after up to 24 hrs by phase contrast microscopic method; format: functional, cell-based; settings: time hrs <=24; outline: as §1
MCF7 [4] = test: Cytotoxicity against human MCF7 cells assessed as reduction in cell viability at 25 to 100 uM after 24 hrs in presence of chloroquine by MTT assay; format: functional, cell-based; settings: dose 25-100 µM
Outline: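 ~0.5 × 10^5 cells per well in six-well plates given 2.5 µM test agent together with chloroquine at 25, 50 or 100 µM, 24 h at 37 °C in humidified CO2. Viability read by MTT. Duplicate assays from two independent experiments, shown with SD.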

MCF7 [5] = test: Induction of autophagy in human MCF7 cells expressing GFP tagged LC3-2 assessed as increase in […] puncta formation at 2.5 uM after 24 hrs by confocal microscopic analysis; format: functional, cell-based
Outline: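 MCF7 cells (~1 × 10^6) at 70% confluency on glass-bottom dishes were transiently transfected with GFP-LC3 (Lipofectamine 3000). 24 h later they received 2.5 µM compound or DMSO for another 24 h. Nuclei were stained with Hoechst 33342 and lysosomes with LysoTracker Red DND-99, then imaged by live-cell confocal microscopy. LC3 puncta were counted in at least 10 cells from 3 fields. Two independent experiments.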

MCF7 [6] = test: Induction of autophagy in human MCF7 cells assessed as increase in DDIT3 mRNA expression at 2.5 uM after 24 hrs by PCR microarray analysis; format: functional, cell-based
Outline: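 MCF7 cells given 2.5 µM or DMSO for 24 h. cDNA run on an Unfolded Protein Response RT2 Profiler PCR array. Changes computed by 2^-ΔΔCt (log2) against control, normalised to the mean of ACTB, B2M, GAPDH, HPRT1 and RPLPO.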

MDA-MB-231 [7] = test: Induction of apoptosis in human MDA-MB-231 cells assessed as increase in cleaved PARP level at 2.5 uM after r24 hrs by Western blot analysis; format: functional, cell-based; settings: time 24.0 hrs
Outline: (§2)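 MCF7 or MDA-MB-231 cells given 2.5 µM or DMSO for 24 h, then lysed in RIPA buffer. Immunoblots probed overnight at 4 °C, followed by infrared-labelled secondary antibody for 1 h at 37 °C. Bands imaged and quantified densitometrically, with GAPDH as loading control. Representative of two independent experiments.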

MCF7 [8] = test: Induction of autophagy in human MCF7 cells assessed as increase in PIK3CG mRNA expression at 2.5 uM after 24 hrs by RT-PCR analysis; format: functional, cell-based
Outline: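 Total RNA was taken with TRIzol from MCF7 cells treated 24 h with 2.5 µM compound or DMSO, then reverse transcribed. SYBR Green qPCR ran 40 cycles of 95 °C 15 s / 60 °C 1 min. Relative expression was calculated by 2^-ΔΔCt against DMSO-treated cells, normalized to housekeeping genes (GAPDH, B2M and others). Samples run in duplicate, two independent experiments, values averaged.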

MCF7 [9] = test: Induction of apoptosis in human MCF7 cells assessed as change in Bcl-2 protein expression at 2.5 uM after 24 hrs by Western blot analysis; format: functional, cell-based; outline: as §2
MDA-MB-231 [10] = test: Cytotoxicity against human MDA-MB-231 cells assessed as reduction in cell viability after 24 hrs by MTT assay; format: functional, cell-based; settings: MDA-MB-231, 24 h
Outline: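 Cells seeded ~5 × 10^3 per well in 96-well plates, exposed to 0–40 µM for 24 h. MTT added at 0.5 mg/ml for 3 h, formazan dissolved in DMSO, absorbance read at 540 nm. IC50 taken from plotted curves. Duplicate wells, two independent repeats. MCF7 grown in DMEM, MDA-MB-231 in RPMI, both with 10% FBS at 37 °C and 5% CO2.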

MCF7 [11] = test: Induction of autophagy in human MCF7 cells assessed as increase in PPP1R15A mRNA expression at 2.5 uM after 24 hrs by PCR microarray analysis; format: functional, cell-based
Outline: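 MCF7 cells (~10 × 10^6) were treated with 2.5 µM compound or DMSO for 24 h. Total RNA was converted to cDNA and run on an Unfolded Protein Response RT2 Profiler PCR array. Log2 fold change was computed by 2^-ΔΔCt against control cells, normalized to the mean of ACTB, B2M, GAPDH, HPRT1 and RPLPO.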

MCF7 [12] = test: Induction of autophagy in human MCF7 cells assessed as LC3-2 to LC3-1 protein ratio at 2.5 uM after 24 hrs in presence of chloroquine by Western blot analysis (reference value: 0.52 to 0.65)
MDA-MB-231 [13] = test: Induction of apoptosis in human MDA-MB-231 cells assessed as necrotic cells at 2.5 uM after 24 hrs by annexin V-FITC/Propidium iodide staining based flow cytometric analysis (reference value: 0.65%); format: functional
MCF7 [14] = test: Induction of apoptosis in human MCF7 cells assessed as increase in cleaved-PARP protein expression after 24 hrs by Western blot analysis; format: functional, cell-based; settings: dose 1.25-5 µM
MCF7 [15] = test: Induction of autophagy in human MCF7 cells assessed as increase in GABARAP mRNA expression at 2.5 uM after 24 hrs by RT-PCR analysis; format: functional, cell-based
Outline: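 MCF7 cells given 2.5 µM or DMSO for 24 h. Total RNA extracted with TRIzol and reverse-transcribed, then SYBR Green qPCR across 34 autophagy-regulatory genes (95 °C 10 min; 40 cycles of 95 °C 15 s and 60 °C 1 min). Relative expression by 2^-ΔΔCt against housekeeping genes and DMSO control, shown as log2. Two independent experiments.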

MDA-MB-231 [16] = test: Induction of apoptosis in human MDA-MB-231 cells at 2.5 uM after 24 hrs by annexin V-FITC/Propidium iodide staining based flow cytometric analysis relative to tanshinone-1; format: functional
MCF7 [17] = test: Induction of apoptosis in human MCF7 cells at 2.5 uM after 24 hrs by annexin V-FITC/Propidium iodide staining based flow cytometric analysis relative to tanshinone-2A; format: functional
MCF7 [18] = test: Induction of apoptosis in human MCF7 cells assessed as change in Bcl-xL protein expression at 2.5 uM after 24 hrs by Western blot analysis; format: functional, cell-based; outline: as §2

SMILES | Activity (MCF7 [1]) | Activity (MCF7 [2]) | Activity (MCF7 [3]) | Activity (MCF7 [4]) | Activity (MCF7 [5]) | Activity (MCF7 [6]) | Activity (MDA-MB-231 [7]) | Activity (MCF7 [8]) | Activity (MCF7 [9]) | IC50 (MDA-MB-231 [10]) [µM] | Activity (MCF7 [11]) | Ratio (MCF7 [12]) | Activity (MDA-MB-231 [13]) [%] | Activity (MCF7 [14]) | Activity (MCF7 [15]) | fold change (FC) (MDA-MB-231 [16]) | fold change (FC) (MCF7 [17]) | Activity (MCF7 [18])
O=C1C(=O)c2ccsc2-c2ccccc21 | Tde | inactive | Active | inactive | Active | Active | Active | Active | inactive | 2.6 | Active | 0.92 | 43.5 | Dose-dependent effect | Active | >=2 | >=2 | inactive
O=C1C(=O)c2sccc2-c2ccccc21 | Tde | inactive | Active | inactive | Active | Active | Active | Active | inactive | 2.96 | Active | 1.1 | 26.8 | Dose-dependent effect | Active | >=2 | >=2 | inactive
